Myeloid diff MLP: compounds promoting myeloid differentiation; AID 624256; ER-HoxA9 myeloid progenitors, lysozyme-GFP differentiation, flow cytometry; 360,000 tested, 1% active; calls only at 10 µM;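 active = normalized GFP-positive differentiation at or above the plate's own cutoff, the solvent-only control mean plus 3 SD; inconclusive = no clear call, values can overlap the other calls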;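 also: cells exposed to compound for four days before flow analysis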
EBI2 block: EBI2 (human) antagonism; P32249; EBI2 beta-arrestin recruitment, luminescence, 7a,25-OHC stimulated; inhibition, % at 5 µM; 360,000 tested, 0.81% active; in the data active = inhibition above about 38%;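 also: enzyme fragment complementation signal reports receptor beta-arrestin coupling in cells; 0% = agonist plus DMSO wells and 100% = wells without agonist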
Target sequence (P32249 whole entry, looked up, the tested form may be a part): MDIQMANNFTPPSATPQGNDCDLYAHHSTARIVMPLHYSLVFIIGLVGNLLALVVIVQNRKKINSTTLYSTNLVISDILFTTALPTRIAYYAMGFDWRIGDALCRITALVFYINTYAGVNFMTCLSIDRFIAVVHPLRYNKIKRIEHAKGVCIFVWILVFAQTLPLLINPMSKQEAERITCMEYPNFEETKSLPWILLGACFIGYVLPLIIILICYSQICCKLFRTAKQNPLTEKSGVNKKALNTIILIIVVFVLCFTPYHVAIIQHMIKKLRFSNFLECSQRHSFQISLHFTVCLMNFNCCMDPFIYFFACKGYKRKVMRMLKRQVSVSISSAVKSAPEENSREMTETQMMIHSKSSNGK
MC4R barr agon: agonists of human melanocortin 4 receptor (MC4R) beta-arrestin; P32245; U2OS MC4R beta-arrestin complementation, luminescence; percent of melanotan II response, DMSO zero; activation, % at 8.9 µM; 360,000 tested, 0.98% active;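 active = activation above a per-plate cutoff, the mean activation of sample wells on that plate plus 3 SD, cut at about 8% in these data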
Exocytosis inh: lytic granule exocytosis inhibition; 360,000 tested, 0.66% active; TALL-104 LAMP-1 surface exposure, flow cytometry; cells stimulated with thapsigargin and PMA; inhibition, % at 10 µM; AID 651702;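 active = inhibition above about 55%, limit read from the data; inconclusive = no clear call, values can overlap the other calls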
MC4R antagonist: blocks human MC4R cAMP signaling; P32245; MC4R-expressing cells, MTII-stimulated cAMP, LANCE TR-FRET; inhibition, % at 6.5 µM; 360,000 tested, 0.48% active;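 active = inhibition above its plate's cutoff, the mean of tested wells on that plate plus 3 SD, cut at about 29% in these data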;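 also: 0% = Melanotan II alone and 100% = Melanotan II plus saturating MCL0020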
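Material: human MC4R-expressing U2OS cells. Probe or stimulus: Melanotan II challenge. Dosing: 6.5 µM single dose. Times: 30-min compound, 1-h challenge, 1-h detection, room temperature. Technique: TR-FRET with Eu-cAMP and labeled anti-cAMP, 671 nm. Replication: singlicate.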
* hit, by the source's call; i = inactive; ? = inconclusive; · = not tested or not shown; + = active, no number; ! = not confirmed by another sample. Shown are actives, neighbours in structure and some others; about 3.7% of the full set was active somewhere.

SMILES	Myeloid diff MLP	EBI2 block	MC4R barr agon	Exocytosis inh	MC4R antagonist
O=C(O)CS(=O)(=O)CC(=O)NCc1cccc(C(F)(F)F)c1	i	-4	0	-1	14
O=C(c1ccc(Cl)c(Cl)c1)N1CCC(=O)N(C(COCc2cccc(Cl)c2)Cc2ccccc2)CC1 (stereo not drawn)	+	24	0	3	7
Cc1cccc(NC(=O)c2sc3nc(-c4ccccc4)cn3c2C)n1	i	8	0	2	4
C=CCn1c(-c2cccc(Cl)c2)n[nH]c1=S	i	8	-2	-2	12
Cc1ccc(CNC(=O)C(=O)Nc2nccs2)cc1	i	-12	-1	-1	-3
CNC(=O)C1CN(C(=O)c2nn(Cc3ccccc3)c(=O)c3ccccc23)c2ccccc2O1 (stereo not drawn)	i	6	-1	-7	5
CC(C)C(NC(=O)C12CC3CC(CC(C3)C1)C2)C(=O)N/N=C/C1=C(N2CCOCC2)C(=C\c2ccc([N+](=O)[O-])cc2)/CC1 (stereo not drawn)	+	25	-2	0	14
COc1cc(C2CC(c3cccs3)=NN2C(=O)CCl)ccc1OC(F)F (stereo not drawn)	?	14	22*	-2	26
N/C(=N\OC(=O)CCC(=O)O)c1ncc(C(F)(F)F)cc1Cl	+	-7	-2	2	7
O=C1c2[nH]nc(-c3ccccc3O)c2C(c2ccccc2)N1Cc1ccco1 (stereo not drawn)	+	14	9.2*	-1	-5
COCCCn1c(C)nc2c(c1=O)c1nc3ccccc3nc1n2CCc1ccccc1	+	-13	1	1	7
COc1ccc(N/C=C(\C#N)S(=O)(=O)c2ccc(OC)cc2)cc1	i	-2	1	-3	16
O=C(c1cccc(S(=O)(=O)NCc2ccccc2)c1)N1CCN(c2ccccc2)CC1	+	-5	-2	-1	4
CCCCNc1c(-c2ccc(SC(C)CC)cc2)nc2cnccn12 (stereo not drawn)	+	-3	5	2	18
COc1ccc(-c2cc(NC(C)=O)c3ncc(-c4ccc(OC)c(OC)c4)n3c2)c(OC)c1	?	14	6	-6	-14
O=C(Nc1cccnc1)c1ccc([N+](=O)[O-])o1	·	-8	-1	2	11
Cc1nc2ccccc2n1C(c1cccnc1)c1nc2ccccc2[nH]1 (stereo not drawn)	i	-5	·	2	·
Cc1ccc2cc(/C=C/C(=O)c3ccco3)c(Cl)nc2c1	i	9	-1	95*	11
CCc1nc2ccc(C(=O)Nc3ccc(Cl)c(Cl)c3)cn2c1N(C)Cc1ccc(OC)cc1	i	9	-3	30	5
CCCCCCSc1cccc(-c2nc3cc(C)ccn3c2NC2CCCCC2)c1	i	4	-1	-11	-2
CN(C)c1ccc(/C=C(/C#N)C(=O)Nc2nc3c(s2)CCN(Cc2ccccc2)C3)cc1	+	3	-2	9	11
Cc1cc(CSc2ccccc2)ccc1NC(=O)c1ccc(C)c([N+](=O)[O-])c1	i	12	6	0	-10
Cc1c(O)ccc(/C(Cc2ccc3ccccc3n2)=N\O)c1O	i	20	-2	-1	0
O=c1c(Cl)c(Cl)cnn1Cc1ccc(F)cc1	?	7	-2	-4	52*
COC(=O)c1c(NC(=O)c2ccccc2)sc2c1CC(C)(C)NC2(C)C	i	-7	0	-3	-1
CC(O)CN(CC(C)O)c1ccc2c(c1)Cc1cc([N+](=O)[O-])ccc1-2 (stereo not drawn)	+	10	-3	5	8
CN(C)CCNC(=O)c1ccc2c(=O)n(Cc3ccc(Cl)cc3)c(=S)[nH]c2c1	+	-3	-1	5	12
O=C(c1cccc(F)c1)N1CCC2(CC1)NCCc1[nH]cnc12	+	8	0	-2	-5
COCCNC(=O)CN(c1cccc(OC)c1)S(=O)(=O)c1ccc(C)cc1	i	-1	-1	0	4
CCCCCCSc1cc(-c2nc3cc(C)ccn3c2NCCCC)ccc1OC	+!	28	-1	12	1

Screens (PubChem)
